Paper PMC3685236 (International Journal of Molecular Sciences, 2007)
Read-outs that look alike come from different tables or passages of the source.

Tests used:
Format in all cases: cell-based
[1] = system: HeLa cells; experiment: Antiproliferative activity, Kenacid Blue R dye binding cell survival, HeLa; conditions: Homo sapiens
Method in brief: (§1)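 Adherent cells seeded at 2,000/well (HeLa, Fem-X) or 6,000/well (LS174); compounds added 20 h later at five double-diluted concentrations (20 mM DMSO stocks, final 0–300 μM). Continuous 72 h exposure, 37 °C, 5% CO2. PBS wash, methanol/acetic acid (3:1) fixation, 0.04% Coomassie R-250 staining, A570. Survival % vs medium-only control after cell-free blank subtraction; IC50 read from survival–concentration plot.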

[2] = system: K562 cells; experiment: Antiproliferative activity, Kenacid Blue R dye binding cell survival, K562; conditions: Homo sapiens, K562, 72 h, read-out: IC50 (μM) K562
Method in brief: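 K562 suspension culture in RPMI 1640 with 10% heat-inactivated FBS, 3 mM glutamine, 25 mM Hepes, pH 7.2. Seeded 3,000 cells/well and dosed 2 h later at five double-diluted concentrations (final 0–300 μM, from DMSO stocks). Exposure was 72 h at 37 °C, 5% CO2. Total protein by Kenacid Blue R (Coomassie R-250) staining, A570, blank-corrected. IC50 taken from survival % vs concentration.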

[3] = system: Fem-X cells; experiment: Antiproliferative activity, Kenacid Blue R dye binding cell survival, Fem-X; conditions: Homo sapiens, 72 h, read-out: IC50 (μM) Fem-X
Method in brief: as §1

[4] = system: LS174 cells; experiment: Antiproliferative activity, Kenacid Blue R dye binding cell survival, LS174; conditions: Homo sapiens, LS174, 72 h, read-out: IC50 (μM) LS174
Method in brief: as §1

[5] = system: PBMC; experiment: Cytotoxicity toward healthy peripheral blood mononuclear cells; conditions: Homo sapiens, 72 h, read-out: IC50 PBMC
Method in brief: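 Unstimulated PBMC (no mitogen) were isolated from heparinized blood of two healthy donors by Lymphoprep gradient and washed three times in Haemaccel. Seeded at 150,000/well, then dosed 2 h later in triplicate at five final concentrations. After 72 h, cells were centrifuged (10 min, 2,000 rpm), fixed in methanol/acetic acid and stained with Kenacid Blue R, and A570 was read. Survival % vs medium control, cell-free blank subtracted.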

[6] = read-out: Obtained log(1/(IC50)) (converted)

Compound	IC50 ([1]; 72 h, read-out: IC50 (μM) HeLa) [µM]	IC50 [1, 6] [µM]	IC50 [2] [µM]	IC50 [3] [µM]	IC50 [4] [µM]	IC50 [5] [µM]
CC(C)(C(=O)O)C(C)(O)c1ccc(-c2ccccc2)cc1 (stereo not shown) [Compound 1, 3-Hydroxy-2,2-dimethyl-3-(4-biphenylyl)butanoic acid]	62.2	62.2	141	205	154	> 300
CC(C)(C(=O)O)C(O)(c1ccccc1)c1ccccc1 [Compound 2, 3-Hydroxy-2,2-dimethyl-3,3-diphenylpropanoic acid]	80.6	80.5	–	–	–	–
CC(C(=O)O)C(O)c1ccccc1Cl (stereo not shown) [Compound 3, 3-Hydroxy-2-methyl-3-(2-chlorophenyl)propanoic acid]	97.2	97.3	92	89	93	> 300
CC(O)(CC(=O)O)c1ccc(-c2ccccc2)cc1 (stereo not shown) [Compound 4, 3-Hydroxy-3-(4-biphenylyl)butanoic acid]	98.7	98.6	> 200	> 200	> 200	> 300
CC(C(=O)O)C(O)(c1ccccc1)c1ccccc1 (stereo not shown) [Compound 6, 3-Hydroxy-2-methyl-3,3-diphenylpropanoic acid]	99.4	99.3	–	–	–	–
CC(C)(C(=O)O)C(O)c1ccc(Cl)cc1 (stereo not shown) [Compound 7, 3-Hydroxy-2,2-dimethyl-3-(4-chlorophenyl)propanoic acid]	106	106	> 200	> 200	> 200	> 300
O=C(O)CC(O)c1ccccc1Cl (stereo not shown) [Compound 8, 3-Hydroxy-3-(2-chlorophenyl)propanoic acid]	118	118	> 200	> 200	> 200	–
CC(C)(C(=O)O)C(C)(O)c1ccccc1 (stereo not shown) [Compound 11, 3-Hydroxy-2,2-dimethyl-3-phenylbutanoic acid]	133	133	–	–	–	> 300
CC(C)Cc1ccc(C(C)(O)CC(=O)O)cc1 (stereo not shown) [Compound 12, 3-Hydroxy-3(4-isobutylphenyl)butanoic acid]	151	151	> 200	> 200	> 200	> 300
CC(C)(C(=O)O)C(O)c1ccccc1 (stereo not shown) [Compound 13, 3-Hydroxy-2,2-dimethyl-3-phenylpropanoic acid]	165	165	–	–	–	–
O=C(O)CC(O)(c1ccccc1)c1ccccc1 [Compound 14, 3-Hydroxy-3,3-diphenylpropanoic acid]	183	182	–	–	–	–
